Assay results reported in ChEMBL document CHEMBL1147081, “Structure of the deacetylase LpxC bound to the antibiotic CHIR-090: Time-dependent inhibition and specificity in ligand binding” (Proc Natl Acad Sci U S A, 2007).
pKi: −log10 of the molar value.

Columns and labels:
[1] = target: UDP-3-O-acyl-N-acetylglucosamine deacetylase (Escherichia coli K-12, UniProt P0A725, G210S/Q202W); assay: Inhibition of Escherichia coli LpxC Q202W/G210S mutant
[2] = Inhibition of Rhizobium leguminosarum LpxC
[3] = target: UDP-3-O-acyl-N-acetylglucosamine deacetylase (Rhizobium leguminosarum bv. trifolii (strain WSM1325), UniProt C6ARS9, S214G/W206Q); assay: Inhibition of Rhizobium leguminosarum LpxC W206Q/S214G mutant
Sequence of UDP-3-O-acyl-N-acetylglucosamine deacetylase (Rhizobium leguminosarum bv. trifolii (strain WSM1325), UniProt C6ARS9, S214G/W206Q) (C6ARS9 as listed by the source W206Q/S214G): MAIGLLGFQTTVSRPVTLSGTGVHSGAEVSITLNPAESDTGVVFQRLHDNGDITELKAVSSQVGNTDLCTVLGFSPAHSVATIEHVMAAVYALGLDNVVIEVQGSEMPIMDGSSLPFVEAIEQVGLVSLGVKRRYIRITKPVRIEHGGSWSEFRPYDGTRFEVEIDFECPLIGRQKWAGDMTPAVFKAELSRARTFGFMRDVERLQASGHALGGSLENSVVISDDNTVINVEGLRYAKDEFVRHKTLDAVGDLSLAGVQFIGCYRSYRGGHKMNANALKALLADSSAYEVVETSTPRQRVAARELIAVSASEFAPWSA
Method in brief: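 Assays used 5 μM UDP-3-O-(R-3-hydroxymyristoyl)-N-acetylglucosamine substrate and varied inhibitor at constant 10% DMSO. An IC50 curve was fit to fractional activity (vi/vo), and Ki was derived with the Cheng–Prusoff relationship.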

[4] = target: T1, UDP-3-O-acyl-N-acetylglucosamine deacetylase (Escherichia coli K-12, UniProt P0A725); assay: Inhibition of Escherichia coli LpxC
T1 sequence (P0A725 whole entry): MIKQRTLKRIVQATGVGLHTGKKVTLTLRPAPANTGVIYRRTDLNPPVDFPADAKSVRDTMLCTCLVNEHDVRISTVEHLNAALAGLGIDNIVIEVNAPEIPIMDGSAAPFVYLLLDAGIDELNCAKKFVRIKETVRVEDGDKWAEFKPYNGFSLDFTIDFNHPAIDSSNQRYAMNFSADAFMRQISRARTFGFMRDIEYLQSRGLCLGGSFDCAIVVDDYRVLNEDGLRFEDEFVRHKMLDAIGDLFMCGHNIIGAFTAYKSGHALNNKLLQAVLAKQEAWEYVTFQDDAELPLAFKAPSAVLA

Sequence of UDP-3-O-acyl-N-acetylglucosamine deacetylase (Escherichia coli K-12, UniProt P0A725, G210S/Q202W) (P0A725 whole entry Q202W/G210S): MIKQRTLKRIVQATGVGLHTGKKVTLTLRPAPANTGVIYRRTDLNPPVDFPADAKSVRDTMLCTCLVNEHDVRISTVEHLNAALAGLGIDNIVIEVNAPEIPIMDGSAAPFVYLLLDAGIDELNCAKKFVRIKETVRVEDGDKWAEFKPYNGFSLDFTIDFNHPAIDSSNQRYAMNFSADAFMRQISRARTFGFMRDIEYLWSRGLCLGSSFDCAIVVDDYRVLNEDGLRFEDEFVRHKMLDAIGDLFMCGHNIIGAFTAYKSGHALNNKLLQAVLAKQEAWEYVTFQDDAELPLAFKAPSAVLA

Compound `CCCc1cc(C2=N[C@@H](C(=O)NO)CO2)cc(OC)c1OC` has a pKi [1] of 6.47, a pKi [2] of 3.42 and a pKi [3] of 3.96. The pKi [4] was 7.28.
In the case of `O=C(NO)[C@@H](Cc1ccc2ccccc2c1)NS(=O)(=O)c1ccc2ccccc2c1`, the pKi [1] was 7.07, the pKi [2] was 5.24 and the pKi [3] was 6.15. It also gave a pKi [4] of 7.16.
